Calls of active or inactive are those of the source.
Key:
Mus musculus [1] = assay: Antinociceptive activity in Swiss Webster mouse assessed as inhibition of acetic acid-induced abdominal constrictions at 25 mg/kg, ip dosed 40 mins before acetic acid injection; type: functional, organism-based; design: dose 25 mg/kg; conditions: Abdomen
Summary of the method: (§1)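 Male Swiss Webster mice dosed ip (5% DMSO in saline vehicle) 40 min before ip acetic acid 0.8% v/v, 10 mL/kg; writhes (abdominal contraction with hind-limb stretching) counted over 0−30 min; mean writhing score, n = 10 per group; ANOVA with Tukey.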

Mus musculus [2] = assay: Antiinflammatory activity in Swiss Webster mouse assessed as reduction in hyperalgesia at 100 mg/kg, ip dosed 40 mins before CFA injection and measured 4 to 6 hrs post CFA stimulus; type: functional, organism-based; design: dose 100 mg/kg
Summary of the method: (§2)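 Male Swiss Webster mice (22−28 g) given drug ip in 5% DMSO/saline (dexamethasone in 10% ethanol/saline) 40 min before 20 μL CFA (1 mg/mL heat-killed M. tuberculosis in paraffin oil/mannide monooleate) sc into right hind paw plantar region. Mechanical threshold by von Frey filaments, up−down method, at 2, 4 and 6 h; n = 6; two-way ANOVA with Bonferroni.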

Mus musculus [3] = assay: Antinociceptive activity in Swiss Webster mouse assessed as inhibition of formalin-induced late phase pain response at 50 to 100 mg/kg, ip dosed 40 mins before formalin injection; type: functional, organism-based
Summary of the method: (§3)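 Mice acclimated 30 min in chamber, dosed ip 40 min before sc injection of 20 μL 2.5% formalin into dorsal hind paw; licking time of injected paw scored 0−10 min (early phase) and 10−30 min (late phase); n = 7−10; ANOVA with Tukey.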

Mus musculus [4] = assay: Antinociceptive activity in Swiss Webster mouse assessed as increase in reaction time at 100 mg/kg, ip measured after 3 hrs by tail flick test; type: functional, organism-based; design: dose 100 mg/kg
Summary of the method: (§4)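 Mice habituated to restraint cylinder 20 min/day for 5 days; distal 2 cm of tail immersed in 48 ± 0.5 °C water; tail withdrawal latency measured before and after ip dosing (5% DMSO/saline vehicle); 10 s cutoff; n = 6; two-way ANOVA with Bonferroni.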

Mus musculus [5] = assay: CNS toxicity in Swiss Webster mouse assessed as effect on motor performance at 100 mg/kg, ip after 40 mins by open field test; type: organism-based; design: dose 100 mg/kg, route intraperitoneal; conditions: in vivo
Summary of the method: (§5)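 Open-field test 40 min after ip dosing: mice placed singly in 40 × 60 × 50 cm box with 12 floor squares; squares crossed with all four paws counted over 3 min; n = 6; one-way ANOVA with Tukey.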

Mus musculus [6] = assay: Reduction in IL1-beta level in Swiss Webster mouse 100 mg/kg, ip dosed 40 mins before CFA injection and measured 3 hrs post CFA stimulus by ELISA method; type: functional, organism-based; design: dose 100 mg/kg; conditions: at 100 mg/kg
Summary of the method: (§6)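 Mice dosed ip 40 min before intraplantar CFA; paw skin removed under terminal halothane anesthesia; proteins extracted at 100 mg tissue/mL PBS with 0.4 M NaCl, 0.05% Tween 20 and protease inhibitors; centrifuged 3000g for 10 min; supernatant IL-1β or TNF-α measured by ELISA as pg/mL; n = 6.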

Mus musculus [7] = assay: CNS toxicity in Swiss Webster mouse assessed as effect on motor performance at 100 mg/kg, ip after 40 mins by rotarod test; type: organism-based; design: dose 100 mg/kg, route intraperitoneal; conditions: in vivo
Summary of the method: (§7)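 Rota-rod test: 3 cm bar at 8 rpm; mice pre-selected 24 h earlier by remaining on bar for two consecutive 120 s periods; placed on rod 40 min after ip dosing; time on bar recorded up to 120 s; n = 6; one-way ANOVA with Tukey.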

Mus musculus [8] = assay: Antinociceptive activity in Swiss Webster mouse assessed as inhibition of formalin-induced early phase pain response at 50 to 100 mg/kg, ip dosed 40 mins before formalin injection; type: functional, organism-based; summary of the method: as §3
Mus musculus [9] = assay: Antiinflammatory activity in Swiss Webster mouse assessed as reduction in hyperalgesia at 100 mg/kg, ip dosed 40 mins before CFA injection and measured 2 hrs post CFA stimulus; type: functional, organism-based; design: dose 100 mg/kg; summary of the method: as §2
Mus musculus [10] = assay: Reduction in TNFalpha level in Swiss Webster mouse 100 mg/kg, ip dosed 40 mins before CFA injection and measured 3 hrs post CFA stimulus by ELISA method; type: functional, organism-based; design: dose 100 mg/kg; conditions: at 100 mg/kg; summary of the method: as §6
Mus musculus [11] = assay: Antiinflammatory activity in Swiss Webster mouse assessed as reduction in paw edema at 50 to 100 mg/kg, ip dosed 40 mins before CFA injection and measured 2 to 4 hrs post CFA stimulus; type: functional, organism-based
Summary of the method: (§8)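 Male Swiss Webster mice, ip pretreatment in 5% DMSO/saline 40 min before intraplantar CFA (20 μL, 1 mg/mL heat-killed M. tuberculosis). Paw volume measured by plethysmometer before and 2, 4, 6 h after CFA; edema expressed as percent increase in paw volume; n = 6 mice/group; two-way ANOVA with Bonferroni.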

Mus musculus [12] = assay: Antinociceptive activity in Swiss Webster mouse assessed as increase in latency time at 100 mg/kg, ip measured after 0.5 to 2 hrs by hot plate test; type: functional, organism-based; design: dose 100 mg/kg
Summary of the method: (§9)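 Hot plate held at 55 ± 1 °C; male Swiss Webster mice; reaction time to hind paw licking or jumping recorded before and after ip dosing (vehicle 5% DMSO in saline); data as difference from baseline; 10 s cutoff; n = 6; two-way ANOVA with Bonferroni.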

Mus musculus [13] = assay: Antinociceptive activity in Swiss Webster mouse assessed as inhibition of formalin-induced late phase pain response at 5 mg/kg, ip dosed 40 mins before formalin injection; type: functional, organism-based; design: dose 5 mg/kg; summary of the method: as §3
Mus musculus [14] = assay: Antinociceptive activity in Swiss Webster mouse assessed as increase in reaction time at 5 mg/kg, ip measured after 3 hrs by tail flick test; type: functional, organism-based; design: dose 5 mg/kg; summary of the method: as §4
Mus musculus [15] = assay: Antinociceptive activity in Swiss Webster mouse assessed as inhibition of formalin-induced early phase pain response at 5 mg/kg, ip dosed 40 mins before formalin injection; type: functional, organism-based; design: dose 5 mg/kg; summary of the method: as §3
Mus musculus [16] = assay: Antinociceptive activity in Swiss Webster mouse assessed as increase in latency time at 5 mg/kg, ip measured after 1 hr by hot plate test; type: functional, organism-based; design: dose 5 mg/kg; summary of the method: as §9
Mus musculus [17] = assay: CNS toxicity in Swiss Webster mouse assessed as reduction in motor performance at 10 mg/kg, ip after 40 mins by open field test; type: organism-based; design: dose 10 mg/kg, route intraperitoneal; conditions: in vivo; summary of the method: as §5
Mus musculus [18] = assay: CNS toxicity in Swiss Webster mouse assessed as reduction in motor performance at 10 mg/kg, ip after 40 mins by rotarod test; type: organism-based; design: dose 10 mg/kg, route intraperitoneal; conditions: in vivo; summary of the method: as §7
Mus musculus [19] = assay: Antiinflammatory activity in Swiss Webster mouse assessed as reduction in paw edema at 100 mg/kg, ip dosed 40 mins before CFA injection and measured 2 hrs post CFA stimulus; type: functional, organism-based; design: dose 100 mg/kg; summary of the method: as §8
Mus musculus [20] = assay: Antinociceptive activity in Swiss Webster mouse assessed as inhibition of formalin-induced late phase pain response at 25 to 100 mg/kg, ip dosed 40 mins before formalin injection; type: functional, organism-based; summary of the method: as §3
Mus musculus [21] = assay: Antiinflammatory activity in Swiss Webster mouse assessed as reduction in hyperalgesia at 100 mg/kg, ip dosed 40 mins before CFA injection and measured 2 to 6 hrs post CFA stimulus; type: functional, organism-based; design: dose 100 mg/kg; summary of the method: as §2
Mus musculus [22] = assay: Antinociceptive activity in Swiss Webster mouse assessed as inhibition of acetic acid-induced abdominal constrictions at 25 to 100 mg/kg, ip dosed 40 mins before acetic acid injection; type: functional, organism-based; conditions: Abdomen; summary of the method: as §1

Structure (SMILES): C[C@@]12C[C@H]3OC(=O)[C@@H]1CO[C@]14O[C@]5([C@H]2C1=O)[C@@](O)(CC[C@H]1[C@H]4C[C@H]2O[C@]24CC=CC(=O)[C@]14C)C(=O)O[C@@]35C [PHYSALIN F]
- inhibition (Mus musculus [1]): Active
- inhibition (Mus musculus [2]): inactive
- inhibition (Mus musculus [3]): Active
- Activity (Mus musculus [4]): Active
- Activity (Mus musculus [5]): Non-toxic
- inhibition (Mus musculus [6]): inactive
- Activity (Mus musculus [7]): Non-toxic
- inhibition (Mus musculus [8]): Active
- inhibition (Mus musculus [9]): Active
- inhibition (Mus musculus [10]): Active
- inhibition (Mus musculus [11]): Active
- Activity (Mus musculus [12]): Active

Structure (SMILES): CN1CC[C@]23c4c5ccc(O)c4O[C@H]2[C@@H](O)C=C[C@H]3[C@H]1C5
- inhibition (Mus musculus [13]): Active
- Activity (Mus musculus [14]): Active
- inhibition (Mus musculus [15]): Active
- Activity (Mus musculus [16]): Active

Structure (SMILES): CN1C(=O)CN=C(c2ccccc2)c2cc(Cl)ccc21 [DIAZEPAM]
- Activity (Mus musculus [17]): Toxic
- Activity (Mus musculus [18]): Toxic

Structure (SMILES): C[C@]12C(=O)C=CCC1=CC[C@@H]1[C@@H]2CC[C@]2(O)C(=O)O[C@@]3(C)[C@H]4C[C@]5(C)[C@@H](CO[C@@]16O[C@@]32[C@H]5C6=O)C(=O)O4 [PHYSALIN B]
- inhibition (Mus musculus [19]): Active
- Activity (Mus musculus [4]): Active
- inhibition (Mus musculus [20]): Active
- Activity (Mus musculus [5]): Non-toxic
- inhibition (Mus musculus [21]): inactive
- inhibition (Mus musculus [22]): Dose-dependent effect
- Activity (Mus musculus [7]): Non-toxic

— ChEMBL document CHEMBL3351240, “Antinociceptive properties of physalins from Physalis angulata” (J Nat Prod, 2014)
